Source: the RNAGym collection of RNA variant scans (doi:10.1126/science.aae0568)
This sample holds only a part of the variants without activity.

B1: tRNA (parent)
chain: GUUCCGUUGGCGUAAUGGUAACGCGUCUCCCUCCUAAGGAGAAGACUGCGGGUUCGAGUCCCGUACGGAACG

Variants of: B1
Assay: yeast fitness relative to wild type (ratio to wild type); higher = fitter; tRNA-Arg(CCU), competitive growth, 37 C, YPD
In short: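 Genotype frequency changes were the basis for Darwinian fitness relative to wild type. The frequencies came from 100-nucleotide paired-end sequencing of gene amplicons from the start population and each end population of pooled yeast strains with tRNA-Arg(CCU) gene variants at the native locus. Competition ran in YPD at 37°C for 24 hours in six replicates, genotypes needed ≥ 100 starting reads, and estimates < 0.5 were set to 0.5.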

| Variant | yeast fitness |
| --- | --- |
| C29U U35C A37C A65G C66A | ≤ 0.5 |
| C29U C46G | 1.02 |
| C29U G38C A43U U53G G63C | ≤ 0.5 |
| C29G G41C A57U | ≤ 0.5 |
| C29G C46G | 0.687 |
| C29U C34U G39A G58A C60U | ≤ 0.5 |
| C30A A36U G38C C66A | 0.577 |
| C29U A70U | 0.827 |
| C29U A57G | 0.908 |
| C29G G44C C49G C61G | ≤ 0.5 |
| C29U C33A G63C A65C C66A | ≤ 0.5 |
| C29U U32A C33U G67U A70G | ≤ 0.5 |
| C29U C34G G38C U54A A57C | ≤ 0.5 |
| C30A A69U | 0.963 |
| C30A A37C A43U | 0.608 |
| C30A A40U G51C C61U | 0.646 |
| C29G G51C | 0.55 |
| C29U C34G A43U C62U | ≤ 0.5 |
| C29U C49U C61A | ≤ 0.5 |
| C29U C49U C61U | 0.532 |
| C29U C49A G68C | 0.584 |
| C30A A45C C46U | 0.613 |
| C29U G50C C60A | ≤ 0.5 |
| C29G U35C | 0.522 |

| Variant | yeast fitness |
| --- | --- |
| C29G U35A | 0.582 |
| C29G U35G | ≤ 0.5 |
| C29U A43U C46A G50A C61G G68A | ≤ 0.5 |
| C29G C34G C46A U53A C61U | 0.544 |
| C29U C31U A70G | 0.726 |
| C29U U32C C46A | 0.521 |
| C29U A36G | 0.842 |
| C29U A36C | 0.531 |
| C29U A36U | 0.567 |
| C29U G38A G48C C66U | ≤ 0.5 |
| C29G G56A A69U | ≤ 0.5 |
| C29G G39A G41A | ≤ 0.5 |
| C30A A36U A42G | ≤ 0.5 |
| C29U A37U G67A | 0.643 |
| C29U C31U U54G | 0.522 |
| C29U C62G | 0.656 |
| C29U C62U | 0.763 |
| C29U U59C | 0.868 |
| C29U U59A | 0.701 |
| C29G U47G C49G U54G | ≤ 0.5 |
| C29U G51C C55U | ≤ 0.5 |
| C29U G48C G52A | 0.591 |
| C29U C34U A57C G63A A70G | ≤ 0.5 |
| C30A A65C C66U | ≤ 0.5 |

| Variant | yeast fitness |
| --- | --- |
| C29G C34A C60A | ≤ 0.5 |
| C29U U32G A43U G44C | ≤ 0.5 |
| C29U C33U C61G | ≤ 0.5 |
| C29G U35A G68C | ≤ 0.5 |
| C29U A36C A45U U54C | ≤ 0.5 |
| C29U G38C G63A | ≤ 0.5 |
| C30A A70U | 1.02 |
| C30A A70G | 0.983 |
| C29U A36C G48A G50C | ≤ 0.5 |
| C29U C31G A37C G50A | ≤ 0.5 |
| C30A C31G U32A C60U | ≤ 0.5 |
| C29U A42C A45C G50A | ≤ 0.5 |
| C29G G67C | 0.667 |
| C29G U35G C60G C62G | ≤ 0.5 |
| C29G C55A U64A A65C | ≤ 0.5 |
| C29U G63A A69U | 0.641 |
| C30A A40U G41C C61G G63C | ≤ 0.5 |
| C29U C49G | 0.739 |
| C29U A45U C61U | 0.644 |
| C29U C31A U53G | ≤ 0.5 |
| C29U C31U U59C C66U A70C | 0.55 |
| C29G C49G G50C A69U A70C | ≤ 0.5 |
| C29G C34A A37G C60A | ≤ 0.5 |
| C29U A37G G48A G68C A69U | 0.662 |

| Variant | yeast fitness |
| --- | --- |
| C29U C30U | 0.763 |
| C29U C30A | 0.744 |
| C29U C30G | 0.716 |
| C29G C33U A65C | 0.554 |
| C29U G63A | 0.803 |
| C29U A40C C66U | 0.642 |
| C30A A43U | 0.936 |
| C30A A43G | 0.958 |
| C30A A37G C55U A57G U64A | ≤ 0.5 |
| C29U A36U C66G | ≤ 0.5 |
| C29U A37C C55A G58A | ≤ 0.5 |
| C29U G48C G50A | ≤ 0.5 |
| C29G C33U U47C | ≤ 0.5 |
| C29G G52C | ≤ 0.5 |
| C29U A36C C46U U53A | ≤ 0.5 |
| C29G C55A A65G | ≤ 0.5 |
| C29G G63C A70U | ≤ 0.5 |
| C29G U54A | ≤ 0.5 |
| C29G U54G | 0.563 |
| C29G G38A A43U | 0.689 |
| C29U U35G C62U | ≤ 0.5 |
| C29G C33U U47A C61U A69C | ≤ 0.5 |
| C30A A37G | 0.86 |
| C29U G39A C46A | 1.13 |

| Variant | yeast fitness |
| --- | --- |
| C30A A42G G50A C62U | ≤ 0.5 |
| C29G C62A C66U | ≤ 0.5 |
| C29G C55U G67C | ≤ 0.5 |
| C30A A42G | 0.809 |
| C29G C34A G39C | ≤ 0.5 |
| C30A A42C G56A A57U | 0.558 |
| C29U G67A A70U | 0.52 |
| C29U C34U | 0.716 |
| C29U C34G | 0.603 |
| C29U C34G A36C | ≤ 0.5 |
| C30A A45C C46U A57C | ≤ 0.5 |
| C29U U35C C61G | 0.672 |
| C29U C33A G63A A65C C66A | ≤ 0.5 |
| C29U A36G A40U G56C A69C | ≤ 0.5 |
| C29G U53C C61G G67A A69C | ≤ 0.5 |
| C30A A45G | 0.896 |
| C30A A45U | 0.997 |
| C30A A65G G67C | 0.526 |
| C29U C30U U59A | ≤ 0.5 |
| C29U C46G U54C G56C | ≤ 0.5 |
| C29G C34U G38C C55A | ≤ 0.5 |
| C29G U35G G41C C62U U64A | 0.602 |
| C29U C61G | 0.658 |
| C29U C61A | 0.611 |

| Variant | yeast fitness |
| --- | --- |
| C29U A37U C46U | 0.602 |
| C29U A36C A57U | ≤ 0.5 |
| C29U A65G | 0.934 |
| C29U A65C | 0.751 |
| C29U U54C | 0.83 |
| C29G U32G G38A G48C G67U A69C | ≤ 0.5 |
| C29U C55U C66U | 0.58 |
| C29G C33U G44C G48C C55A | ≤ 0.5 |
| C29U C60G C62U | 0.546 |
| C29G G39C A70U | 0.633 |
| C30A A42G G44A | 0.704 |
| C29G G41C C66G G68A | 0.587 |
| C30A A45U C49A G63U A70U | 0.523 |
| C29G G50A A65U | ≤ 0.5 |
| C29G U32G G38A U53C | 0.566 |
| C29U A40C G56C C61G C62G G68C | ≤ 0.5 |
| C29U C30G A70C | 0.536 |
| C29U C33A C34U C46G C66U | 0.56 |
| C29U G63A G67A | 0.523 |
| C29G U35C A57G | ≤ 0.5 |
| C29G G56A G68C | ≤ 0.5 |
| C29U G56C | 0.595 |
| C29U G56A | 0.765 |
| C29G C34A C60A A69C | ≤ 0.5 |

| Variant | yeast fitness |
| --- | --- |
| C29U G38C A69U | 0.581 |
| C30A C31G G67C | 0.546 |
| C30A A45U C49A G50A G63U A70U | ≤ 0.5 |
| C29G C60G | 0.851 |
| C30A A57U C61A A69G | ≤ 0.5 |
| C29G G68A | 0.595 |
| C29U A40U G56C A69C | 0.519 |
| C29G G48A A69U | 0.542 |
| C30A C31A G38A C49U G52A C66U | ≤ 0.5 |
| C29G C34U G63A G67A A69G | ≤ 0.5 |
| C29G G44A U64G | ≤ 0.5 |
| C29G G50C C55U | ≤ 0.5 |
| C29U C61G A65U | ≤ 0.5 |
| C29G C33U A37G A40C A57C | ≤ 0.5 |
| C29U A37G A65U | ≤ 0.5 |
| C29U A42G U64C | 0.592 |
| C29G C46A U59C | 0.546 |
| C29G U47C C49G C60G | 0.648 |
| C29G U32G G38A U53C C66U | ≤ 0.5 |
| C29U G51A G56A G63C | 0.528 |
| C29G C49U U53C A57C C60G U64C G68U | ≤ 0.5 |
| C29U C33A C34U C46G G52C | ≤ 0.5 |
| C29G U32C A36U C61G | ≤ 0.5 |
